In ChEMBL document CHEMBL4689842, “EUbOPEN Chemogenomics Library wave 1” (2021):

Test system: HEK-293T
Assay: Multiplex assay against HEK293T;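 as to Population Tubulin-Different-Phenotype (%): share of the cells with healthy nuclei that show this phenotype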
Type: toxicity, cell-based
Conditions: human
Outline: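 Live cells were stained at seeding with Hoechst33342, BioTracker Green Microtubule Cytoskeleton Dye, MitoTracker Red and Annexin V Alexa Fluor 680, then imaged on a CQ1 microscope at 37°C and 5% CO2 after compound addition. CellPathfinder machine-learning gating split cells into Hoechst high-intensity objects or normal cells. Normal cells were split into healthy, pyknosed or fragmented nuclei, and pyknosed cells into mitotic or apoptotic. Tubulin, mitochondrial-mass and membrane-permeability phenotypes are per cents of healthy-nucleus cells.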

[1] = 12 h, 1 µM, compound concentration 1 uM, replicate 1
[2] = 12 h, 1 µM, compound concentration 1 uM, replicate 2
[3] = 12 h, 10 µM, compound concentration 10 uM, replicate 1
[4] = 12 h, 10 µM, compound concentration 10 uM, replicate 2
[5] = 24 h, 1 µM, compound concentration 1 uM, replicate 1
[6] = 24 h, 1 µM, compound concentration 1 uM, replicate 2
[7] = 24 h, 10 µM, compound concentration 10 uM, replicate 1
[8] = 24 h, 10 µM, compound concentration 10 uM, replicate 2
[9] = 48 h, 1 µM, compound concentration 1 uM, replicate 1
[10] = 48 h, 1 µM, compound concentration 1 uM, replicate 2
[11] = 48 h, 10 µM, compound concentration 10 uM, replicate 1
[12] = 48 h, 10 µM, compound concentration 10 uM, replicate 2

CC(C)N1CCC(C)(C)c2cc(C#Cc3ccc(C(=O)O)cc3)ccc21
Population Apoptotic (%) [1]: 60% | Population Fragmented Nuclei (%) [1]: 13% | Population Healthy Nuclei (%) [1]: 45% | Population Hoechst High Intensity Objects (%) [1]: 17% | Population Membrane Permeable-Phenotype (%) [1]: 2% | Population Mitochondria Different-Phenotype (%) [1]: 74% | Population Mitotic Cells (%) [1]: 40% | Population Normal (%) [1]: 82% | Population Pyknosed Nuclei (%) [1]: 41% | Population Tubulin-Different-Phenotype (%) [1]: 43% | Total Cell Count [1]: 278 | Population Apoptotic (%) [2]: 18% | Population Fragmented Nuclei (%) [2]: 4% | Population Healthy Nuclei (%) [2]: 54% | Population Hoechst High Intensity Objects (%) [2]: 8% | Population Membrane Permeable-Phenotype (%) [2]: 8% | Population Mitochondria Different-Phenotype (%) [2]: 12% | Population Mitotic Cells (%) [2]: 81% | Population Normal (%) [2]: 91% | Population Tubulin-Different-Phenotype (%) [2]: 6% | Total Cell Count [2]: 156 | Population Apoptotic (%) [3]: 52% | Population Fragmented Nuclei (%) [3]: 51% | Population Healthy Nuclei (%) [3]: 40% | Population Hoechst High Intensity Objects (%) [3]: 64% | Population Membrane Permeable-Phenotype (%) [3]: 5% | Population Mitochondria Different-Phenotype (%) [3]: 66% | Population Mitotic Cells (%) [3]: 47% | Population Normal (%) [3]: 35% | Population Pyknosed Nuclei (%) [3]: 8% | Population Tubulin-Different-Phenotype (%) [3]: 23% | Total Cell Count [3]: 563 | Population Apoptotic (%) [4]: 16% | Population Fragmented Nuclei (%) [4]: 32% | Population Healthy Nuclei (%) [4]: 61% | Population Hoechst High Intensity Objects (%) [4]: 44% | Population Membrane Permeable-Phenotype (%) [4]: 4% | Population Mitochondria Different-Phenotype (%) [4]: 12% | Population Mitotic Cells (%) [4]: 83% | Population Normal (%) [4]: 55% | Population Pyknosed Nuclei (%) [4]: 5% | Population Tubulin-Different-Phenotype (%) [4]: 5% | Total Cell Count [4]: 405 | Population Apoptotic (%) [5]: 58% | Population Fragmented Nuclei (%) [5]: 13% | Population Healthy Nuclei (%) [5]: 45% | Population Hoechst High Intensity Objects (%) [5]: 19% | Population Membrane Permeable-Phenotype (%) [5]: 6% | Population Mitochondria Different-Phenotype (%) [5]: 52% | Population Mitotic Cells (%) [5]: 41% | Population Normal (%) [5]: 80% | Population Pyknosed Nuclei (%) [5]: 41% | Population Tubulin-Different-Phenotype (%) [5]: 49% | Total Cell Count [5]: 315 | Population Apoptotic (%) [6]: 14% | Population Fragmented Nuclei (%) [6]: 4% | Population Healthy Nuclei (%) [6]: 59% | Population Hoechst High Intensity Objects (%) [6]: 4% | Population Membrane Permeable-Phenotype (%) [6]: 7% | Population Mitochondria Different-Phenotype (%) [6]: 4% | Population Mitotic Cells (%) [6]: 85% | Population Normal (%) [6]: 95% | Population Pyknosed Nuclei (%) [6]: 35% | Population Tubulin-Different-Phenotype (%) [6]: 10% | Total Cell Count [6]: 168 | Population Apoptotic (%) [7]: 37% | Population Fragmented Nuclei (%) [7]: 56% | Population Healthy Nuclei (%) [7]: 40% | Population Hoechst High Intensity Objects (%) [7]: 62% | Population Membrane Permeable-Phenotype (%) [7]: 6% | Population Mitochondria Different-Phenotype (%) [7]: 37% | Population Mitotic Cells (%) [7]: 62% | Population Normal (%) [7]: 37% | Population Pyknosed Nuclei (%) [7]: 4% | Population Tubulin-Different-Phenotype (%) [7]: 21% | Total Cell Count [7]: 530 | Population Apoptotic (%) [8]: 0% | Population Fragmented Nuclei (%) [8]: 29% | Population Healthy Nuclei (%) [8]: 67% | Population Hoechst High Intensity Objects (%) [8]: 46% | Population Membrane Permeable-Phenotype (%) [8]: 3% | Population Mitochondria Different-Phenotype (%) [8]: 6% | Population Mitotic Cells (%) [8]: 100% | Population Normal (%) [8]: 53% | Population Pyknosed Nuclei (%) [8]: 3% | Population Tubulin-Different-Phenotype (%) [8]: 9% | Total Cell Count [8]: 448 | Population Apoptotic (%) [9]: 43% | Population Fragmented Nuclei (%) [9]: 15% | Population Healthy Nuclei (%) [9]: 56% | Population Hoechst High Intensity Objects (%) [9]: 17% | Population Membrane Permeable-Phenotype (%) [9]: 6% | Population Mitochondria Different-Phenotype (%) [9]: 29% | Population Mitotic Cells (%) [9]: 56% | Population Normal (%) [9]: 82% | Population Pyknosed Nuclei (%) [9]: 28% | Population Tubulin-Different-Phenotype (%) [9]: 27% | Total Cell Count [9]: 389 | Population Apoptotic (%) [10]: 11% | Population Fragmented Nuclei (%) [10]: 9% | Population Healthy Nuclei (%) [10]: 80% | Population Hoechst High Intensity Objects (%) [10]: 2% | Population Membrane Permeable-Phenotype (%) [10]: 5% | Population Mitochondria Different-Phenotype (%) [10]: 2% | Population Mitotic Cells (%) [10]: 88% | Population Normal (%) [10]: 97% | Population Pyknosed Nuclei (%) [10]: 10% | Population Tubulin-Different-Phenotype (%) [10]: 9% | Total Cell Count [10]: 358 | Population Apoptotic (%) [11]: 37% | Population Fragmented Nuclei (%) [11]: 57% | Population Healthy Nuclei (%) [11]: 38% | Population Hoechst High Intensity Objects (%) [11]: 66% | Population Membrane Permeable-Phenotype (%) [11]: 7% | Population Mitochondria Different-Phenotype (%) [11]: 12% | Population Mitotic Cells (%) [11]: 62% | Population Normal (%) [11]: 33% | Population Pyknosed Nuclei (%) [11]: 3% | Population Tubulin-Different-Phenotype (%) [11]: 3% | Total Cell Count [11]: 624 | Population Apoptotic (%) [12]: 0% | Population Fragmented Nuclei (%) [12]: 23% | Population Healthy Nuclei (%) [12]: 73% | Population Hoechst High Intensity Objects (%) [12]: 52% | Population Membrane Permeable-Phenotype (%) [12]: 4% | Population Mitochondria Different-Phenotype (%) [12]: 1% | Population Mitotic Cells (%) [12]: 100% | Population Normal (%) [12]: 47% | Population Pyknosed Nuclei (%) [12]: 2% | Population Tubulin-Different-Phenotype (%) [12]: 5% | Total Cell Count [12]: 571
